The source made the active and inactive calls. No cut-off for these calls is given here.
What was measured:
[1] = Inhibition of chymotrypsin-like activity of rabbit 20s proteasome beta5 subunit using Suc-Leu-Leu-Val-Tyr-AMC as substrate after 1 hr by fluorescence assay; set-up: species or system Oryctolagus cuniculus
[2] = species on record: Oryctolagus cuniculus; experiment: Inhibition of chymotrypsin-like activity of rabbit 20s proteasome beta5 subunit using Suc-Leu-Leu-Val-Tyr-AMC as substrate at 10 uM after 1 hr by fluorescence assay
How it was run: (§1)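 Purified rabbit 20S proteasome at 1 nM, with or without compound, incubated 1 h at 37 °C in 50 mM Tris-HCl pH 7.6 with fluorogenic AMC peptide: 20 µM […] (CT-L), Bz-Val-Gly-Arg-AMC (T-L) or Z-Leu-Leu-Glu-AMC (PGPH-L).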

[3] = system: MDA-MB-468; experiment: Cytotoxicity against human MDA-MB-468 cells assessed as decrease in cell survival after 120 hrs by MTT assay; format: functional, cell-based
How it was run: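 MDA-MB-468 cells (DMEM, 10% FBS, penicillin/streptomycin, 37 °C, 5% CO2) attached overnight, then exposed 120 h to varying inhibitor concentrations; medium replaced with complete medium containing 1 mg/ml MTT for 3 h at 37 °C, DMSO solubilisation, absorbance at 540 nm. IC50 from a four-parameter curve fit of % inhibition versus concentration.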

[4] = Inhibition of postglutamyl-peptide-hydrolysis-like activity of rabbit 20s proteasome beta1 subunit using benzyloxycarbonyl Z-Leu-Leu-Glu-AMC as substrate after 1 hr by fluorescence assay; set-up: species or system Oryctolagus cuniculus; how it was run: as §1
[5] = Inhibition of trypsin-like activity of rabbit 20s proteasome beta2 subunit using Bz-Val-Gly-Arg-AMC as substrate after 1 hr by fluorescence assay; set-up: species or system Oryctolagus cuniculus; how it was run: as §1
[6] = species on record: Oryctolagus cuniculus; experiment: Reversible inhibition of chymotrypsin-like activity of rabbit 20s proteasome beta5 subunit assessed as residual activity at 10 uM after 2 hrs by dialysis method relative to control
[7] = species on record: Oryctolagus cuniculus; experiment: Covalent binding affinity to rabbit 20s proteasome beta5 subunit assessed as modification of TTTLAFK peptide after 30 mins by LC-MS/MS analysis
How it was run: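 Purified rabbit 20S proteasome (1 nM) incubated with inhibitor in 50 mM Tris-HCl pH 7.6 for 30 min at room temperature; acetonitrile added, then trypsin (enzyme:substrate 1:50) digestion for 4 h at 37 °C; peptides concentrated, C18 tip-extracted, then LC/MS-MS checking the N-terminal Thr-1 TTTLAFK peptide for modification versus vehicle (DMSO).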

[8] = species on record: Oryctolagus cuniculus; experiment: Reversible inhibition of chymotrypsin-like activity of rabbit 20s proteasome beta5 subunit assessed as residual activity at 10 uM after 20 mins by dialysis method relative to control
[9] = biological target: T1, Proteasome Macropain subunit MB1 (Homo sapiens, UniProt P28074); experiment: (§2) Inhibition of chymotrypsin-like activity of proteasome beta5 subunit in human MDA-MB-468 cells using Suc-Leu-Leu-Val-Tyr-AMC as substrate after 2 hrs by fluorescence assay; format: cell-based
T1 sequence (P28074 whole entry): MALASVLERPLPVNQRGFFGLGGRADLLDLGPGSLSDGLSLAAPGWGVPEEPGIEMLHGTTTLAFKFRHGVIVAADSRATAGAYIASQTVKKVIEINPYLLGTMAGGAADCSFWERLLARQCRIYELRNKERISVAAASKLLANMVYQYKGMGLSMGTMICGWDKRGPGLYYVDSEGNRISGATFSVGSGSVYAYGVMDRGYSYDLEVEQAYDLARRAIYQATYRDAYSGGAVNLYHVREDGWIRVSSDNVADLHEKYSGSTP

[10] = biological target: T2, Proteasome Macropain subunit MB1 (Homo sapiens) (UniProt P28074); experiment: as §2; format: cell-based
T2 sequence (whole entry): T1 sequence (P28074 whole entry)

[11] = species on record: Oryctolagus cuniculus; experiment: Reversible inhibition of chymotrypsin-like activity of rabbit 20s proteasome beta5 subunit at 2.5 uM after 18 hrs by dialysis method

Row | Compound | IC50 [1] [nM] | further results
1 | CCc1ccc(OCC(=O)N(Cc2nc(-c3ccccc3)no2)C(C)C)cc1 | 260 | 
2 | CC(C)N(Cc1nc(-c2cccnc2)no1)C(=O)COc1ccc(O)cc1 | 980 | 
3 | CCCc1ccc(OCC(=O)N(Cc2nc(-c3ncccn3)no2)C(C)C)cc1 | 1270 | 
4 | Cc1ccc(OCC(=O)N(Cc2nc(-c3ccc(C)cc3)no2)C2CC2)cc1 |  | inhibition [2]: inactive
5 | Cc1ccc(OCC(=O)N(C)Cc2nc(-c3ccc(C)cc3)no2)cc1 | 29900 | 
6 | CC(C)N(Cc1nc(-c2ccccc2)no1)C(=O)COc1ccc(C(=O)OC(C)(C)C)cc1 |  | inhibition [2]: inactive
7 | CC(C)N(Cc1nc(-c2ccccc2)no1)C(=O)COc1ccc(O)cc1 | 10100 | 
8 | CCCc1ccc(OCC(=O)N(Cc2nc(-c3cnccn3)no2)C(C)C)cc1 | 105 | 
9 | Cc1ccc(OCC(=O)N(Cc2nc(-c3cccnc3)no2)C(C)C)cc1 | 220 | 
10 | Cc1ccc(OCC(=O)N(Cc2nc(-c3ccccn3)no2)C(C)C)cc1 | 3750 | 
11 | CC(C)N(Cc1nc(-c2ccc(Cl)cc2)no1)C(=O)COc1ccc(Cl)cc1 | 1070 | 
12 | CC(C)N(Cc1nc(-c2cccnc2)no1)C(=O)COc1ccc(C2CCCCC2)cc1 | 1360 | 
13 | CCc1ccc(OCC(=O)N(Cc2nc(-c3cccnc3)no2)C(C)C)cc1 | 99 | 
14 | CCN(Cc1nc(-c2ccc(C)cc2)no1)C(=O)COc1ccc(C)cc1 | 6040 | 
15 | Cc1ccc(OCC(=O)N(Cc2nc(-c3ccc(C)cc3)no2)C(C)(C)C)cc1 |  | inhibition [2]: inactive
16 | Cc1ccc(OCC(=O)N(Cc2nc(-c3ccccc3)no2)C(C)C)cc1 | 310 | 
17 | Cc1ccc(OCC(=O)N(CCc2nc(-c3ccccc3)no2)C(C)C)cc1 |  | inhibition [2]: inactive
18 | CC(C)N(Cc1nc(-c2ccccc2)no1)C(=O)CCc1ccc(C(F)(F)F)cc1 | 53500 | 
19 | CC(C)Cc1ccc(OCC(=O)N(Cc2nc(-c3cccnc3)no2)C(C)C)cc1 | 140 | 

Row | Compound | IC50 [1] [nM] | further results
20 | Cc1ccc(CNC(=O)N(Cc2nc(-c3ccccc3)no2)C(C)C)cc1 |  | inhibition [2]: inactive
21 | Cc1ccc(NCC(=O)N(Cc2nc(-c3ccccc3)no2)C(C)C)cc1 | 5670 | 
22 | Cc1ccc(-c2noc(CN(C(=O)COc3ccc(Cl)cc3)C(C)C)n2)cc1 | 1120 | 
23 | CC(C)N(Cc1nc(-c2ccc(C(F)(F)F)cc2)no1)C(=O)COc1ccccc1 | 11200 | 
24 | CC(C)N(Cc1nc(-c2ccc(C(F)(F)F)cc2)no1)C(=O)COc1ccc(Cl)cc1 | 1410 | 
25 | Cc1cccc(OCC(=O)N(Cc2nc(-c3ccccc3)no2)C(C)C)c1 |  | inhibition [2]: inactive
26 | CC(C)c1ccc(OCC(=O)N(Cc2nc(-c3cccnc3)no2)C(C)C)cc1 | 440 | 
27 | Cc1ccc(-c2noc(CN(C(=O)COc3ccccc3)C(C)C)n2)cc1 | 8500 | 
28 | Cc1ccc(OCC(=O)N(Cc2nc(-c3ccncc3)no2)C(C)C)cc1 | 370 | 
29 | Cc1ccc(-c2noc(CN(C(=O)COc3ccc(C(F)(F)F)cc3)C(C)C)n2)cc1 | 1080 | 
30 | Cc1ccc(OCC(=O)NCc2nc(-c3ccc(C)cc3)no2)cc1 |  | inhibition [2]: inactive
31 | Cc1ccc(OCC(=O)N(Cc2nc(-c3ccc(C)cc3)no2)CC(C)C)cc1 | 2370 | 
32 | CC(C)N(Cc1nc(-c2ccccc2)no1)C(=O)COc1ccc(F)cc1 | 10100 | 
33 | Cc1ccc(OCC(=O)N(Cc2nc(-c3ccccc3)no2)C(C)C)cn1 | 4000 | 
34 | CCCCCc1ccc(OCC(=O)N(Cc2nc(-c3cccnc3)no2)C(C)C)cc1 | 120 | 
35 | CCCc1ccc(OCC(=O)N(Cc2nc(-c3ccc(C)cc3)no2)C(C)C)cc1 | 273 | 
36 | CC(C)N(Cc1nc(-c2ccccc2)no1)C(=O)COc1ccc2cc(Br)ccc2c1 |  | inhibition [2]: inactive
37 | CCCc1ccc(OCC(=O)N(Cc2nc(-c3cccnc3)no2)C(C)C)cc1 | 27 | Activity [3]: Active; IC50 [4]: > 100 µM; IC50 [5]: > 100 µM
38 | CC(C)N(Cc1nc(-c2ccc(C(F)(F)F)cc2)no1)C(=O)COc1ccc(C(F)(F)F)cc1 | 2530 | 

Row | Compound | IC50 [1] [nM] | further results
39 | CC(C)N(Cc1nc(-c2ccccc2)no1)C(=O)COc1ccc(C(F)(F)F)cc1 | 430 | 
40 | CC(C)N(Cc1nc(-c2ccccc2)no1)C(=O)COc1ccc(Cl)cc1 | 510 | 
41 | CCCCc1ccc(OCC(=O)N(Cc2nc(-c3cccnc3)no2)C(C)C)cc1 | 39 | 
42 | Cc1ccc(OCC(=O)N(Cc2nc(-c3ccc(C)cc3)no2)C(C)C)cc1 | 600 | Activity [6]: 100%; Activity [3]: Active; IC50 [4]: > 100 µM; Activity [7]: inactive; Activity [8]: > 70%; IC50 [5]: > 100 µM; IC50 [9]: 3.5 µM; inhibition [10]: Dose-dependent effect
43 | CC(C)N(Cc1nc(-c2cccnc2)no1)C(=O)COc1ccc(Cl)cc1 | 140 | 
44 | CC(C)N(Cc1nc(-c2cccnc2)no1)C(=O)COc1ccc(C(C)(C)C)cc1 | 46500 | 
45 | CC(C)N(Cc1nc(-c2ccccc2)no1)C(=O)COc1ccc(-c2ccccc2)cc1 |  | inhibition [2]: inactive
46 | Cc1ccc(OCC(=O)N(Cc2nc(-c3ccc(Cl)cc3)no2)C(C)C)cc1 | 450 | 
47 | CC(C)N(Cc1nc(-c2ccc(Cl)cc2)no1)C(=O)COc1ccc(C(F)(F)F)cc1 | 940 | 
48 | CC(C)N(Cc1nc(-c2cccnc2)no1)C(=O)c1cc2ccccc2o1 | 379 | 
49 | CC(C)N(Cc1nc(-c2ccccc2)no1)C(=O)COc1ccc(C(=O)O)cc1 |  | inhibition [2]: inactive
50 | Cc1ccccc1OCC(=O)N(Cc1nc(-c2ccccc2)no1)C(C)C |  | inhibition [2]: inactive
51 | CC(C)N(Cc1nc(-c2cccnc2)no1)C(=O)COc1ccc(F)cc1 | 1930 | 
52 | CC(C)N(Cc1nc(-c2ccccc2)no1)C(=O)COc1ccccc1 | 6200 | 
53 | CCCCc1ccc(OCC(=O)N(Cc2nc(-c3cnccn3)no2)C(C)C)cc1 | 107 | 
54 | CCCCCCc1ccc(OCC(=O)N(Cc2nc(-c3cccnc3)no2)C(C)C)cc1 | 430 | 
55 | CC(C)N(Cc1nc(-c2cccnc2)no1)C(=O)COc1ccccc1 | 2710 | 
56 | Cc1ccc(OCC(=O)N(Cc2nc(-c3ccc(C(F)(F)F)cc3)no2)C(C)C)cc1 | 970 | 
57 | CC(=O)N[C@@H](CSC(=O)[C@]1([C@@H](O)C(C)C)NC(=O)[C@H](C)[C@@H]1O)C(=O)O |  | Activity [7]: Active; inhibition [11]: inactive

Reference: ChEMBL document CHEMBL2346591, “Oxadiazole-isopropylamides as potent and noncovalent proteasome inhibitors” (J Med Chem, 2013)
